Reference: ChEMBL document CHEMBL1156469 (2007)
Calls of active or inactive are those of the source. The rule behind the calls is not given here.

Key:
MC3T3-E1 [1] = experiment: Increase in osteocalcin mRNA levels in mouse MC3T3-E1 cells at 1 uM after 72 hrs by RT-PCR; type: functional, cell-based
Method in brief: (§1)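 Cells treated with 1 μm for 72 h; osteocalcin and osteopontin mRNA by RT-PCR, 30 cycles (95/52/72 °C, 1 min each), ethidium bromide–stained agarose gels; repeated at least twice from at least two cDNA preparations.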

MDA-MB-231 [2] = experiment: Decrease in Akt activation in human MDA-MB-231 cells expressing FOXO3a-specific small interfering RNA xenografted in nude mice at 10 mg/kg for 2 days; type: functional, organism-based; design: dose 10 mg/kg
Method in brief: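 MDA-MB-231 cells were cotransfected with FOXO3a siRNA (pSuper) and pcDNA3 at a 10:1 ratio. Stable pools were selected in 800 μg/ml G418 for 4 weeks, and control siRNA pools were made the same way. […] Akt phosphorylation was then assessed in the primary tumors.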

MC3T3-E1 [3] = experiment: Increase in proliferation of mouse MC3T3-E1 cells assessed as fraction of cells in S phase at 0.1 to 10 uM after 24 hr by flow cytometry; type: functional, cell-based
Osteoblast [4] = experiment: Inhibition of antiapoptotic activity in rat primary osteoblast cells at 1 uM after 48 hrs in presence of noggin; type: functional, cell-based
[5] = target: T1, Estrogen receptor (Mus musculus) (UniProt P19785); experiment: Reversal of increase in DNA-binding activity of ERalpha in nuclear extracts of mouse MC3T3-E1 cells transfected with dominant-negative mutant Src expression vector by electrophoretic mobility shift assays; type: cell-based
T1 sequence (whole entry): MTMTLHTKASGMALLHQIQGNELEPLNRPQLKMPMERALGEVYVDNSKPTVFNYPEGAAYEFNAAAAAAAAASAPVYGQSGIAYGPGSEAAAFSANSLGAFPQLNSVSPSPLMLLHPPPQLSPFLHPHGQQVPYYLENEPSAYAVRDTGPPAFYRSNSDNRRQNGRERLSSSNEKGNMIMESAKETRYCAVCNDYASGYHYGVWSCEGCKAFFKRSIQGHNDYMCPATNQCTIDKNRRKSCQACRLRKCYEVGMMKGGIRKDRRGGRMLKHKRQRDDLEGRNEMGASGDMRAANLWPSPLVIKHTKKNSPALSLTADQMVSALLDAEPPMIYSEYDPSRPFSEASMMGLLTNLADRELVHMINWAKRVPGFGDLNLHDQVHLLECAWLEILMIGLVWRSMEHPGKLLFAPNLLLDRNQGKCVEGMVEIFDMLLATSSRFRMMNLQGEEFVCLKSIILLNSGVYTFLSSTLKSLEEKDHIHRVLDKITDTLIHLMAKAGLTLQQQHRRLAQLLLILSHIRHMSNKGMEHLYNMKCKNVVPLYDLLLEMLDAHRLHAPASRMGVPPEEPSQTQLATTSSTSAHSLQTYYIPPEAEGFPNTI
Method in brief: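 Nuclear extracts of MC3T3-E1 cells. ER-binding probe [α-32P]dCTP end-labeled, 20-min binding at room temperature, 5-fold unlabeled competitor where used. Complexes resolved on 5% nondenaturing PAGE in Tris-borate-EDTA pH 8.3, then autoradiography.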

Osteoblast [6] = experiment: Effect on matrix metalloprotease 10 gene expression in rat primary osteoblast cells assessed as expression ratio of treated to untreated control by microarray analysis; type: functional
Method in brief: (§2)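 Resveratrol-treated and vehicle-treated primary osteoblasts were profiled on a mouse osteogenesis-focused cDNA array (GEArray Q series) built to track gene expression during osteogenic differentiation. Each gene's signal in treated cells was expressed as a ratio to untreated control.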

Osteoblast [7] = experiment: Effect on integrin beta 1 gene expression in rat primary osteoblast cells assessed as expression ratio of treated to untreated control by microarray analysis; type: functional; method in brief: as §2
Osteoblast [8] = experiment: Effect on bone morphogenetic protein 1 gene expression in rat primary osteoblast cells assessed as expression ratio of treated to untreated control by microarray analysis; type: functional
MDA-MB-231 [9] = experiment: Antitumor activity against human MDA-MB-231 cells xenografted in SCID mouse orthotropic model assessed as inhibition of 17beta estradiol-induced tumor formation at 10 mg/kg for 2 days; type: functional; design: scale not given: the % may be the effect or the level left
Method in brief: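 Tumor cells were inoculated orthotopically into the mammary fat pad of 6-week-old female SCID mice. […] Tumor volume was calculated as LW2/2. Tumor formation was scored as mice with tumors per total (20 per group), and tumor weight as mean ± S.D. Groups were compared by one-way ANOVA with LSD post-hoc comparisons.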

MC3T3-E1 [10] = experiment: Reversal of induction in ER.DNA complex in mouse MC3T3-E1 cells at 1 uM by RT-PCR in presence of tamoxifen; type: functional, cell-based
Method in brief: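 BMP-2 promoter quantified by real-time PCR (45 cycles, 61 °C anneal), reported as IP-to-input Ct ratio. DN-Src by 3 μg vector, PP2 at 10 μM; ICI182780 and tamoxifen at indicated concentrations.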

Rattus norvegicus = experiment: Increase in serum ALP activity in ovariectomized Wistar rat dosed orally after 10 weeks; type: functional, organism-based
Method in brief: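 Female Wistar rats sham-operated or ovariectomized, fed compound orally every 2 days at indicated doses; femur/tibia BMD by DEXA under ketamine (87 mg/kg)/xylazine (13 mg/kg) anesthesia and serum ALP measured 10 weeks after surgery; n = 8/group, means ± S.D.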

MC3T3-E1 [11] = experiment: Increase in osteopontin mRNA levels in mouse MC3T3-E1 cells at 1 uM after 72 hrs by RT-PCR; type: functional, cell-based; method in brief: as §1
Osteoblast [12] = experiment: Effect on twist gene homolog 1 gene expression in rat primary osteoblast cells assessed as expression ratio of treated to untreated control by microarray analysis; type: functional
Method in brief: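 GEArray Q series Mouse Osteogenesis cDNA array profiling osteogenic-differentiation genes in treated versus vehicle-treated primary osteoblasts.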

Osteoblast [13] = experiment: Effect on platelet derived growth factor alpha gene expression in rat primary osteoblast cells assessed as expression ratio of treated to untreated control by microarray analysis; type: functional; method in brief: as §2
Osteoblast [14] = experiment: Reversal of increase in ER.DNA complex in rat primary osteoblast cells transfected with dominant-negative mutant Src expression vector at 1 uM by RT-PCR; type: functional, cell-based
Osteoblast [15] = experiment: Effect on alkaline phosphatase 2 gene expression in rat primary osteoblast cells assessed as expression ratio of treated to untreated control by microarray analysis; type: functional
[16] = target: Proto-oncogene tyrosine-protein kinase Src (Mus musculus) (UniProt P05480); experiment: Reversal of increase in Src kinase phosphorylation in mouse MC3T3-E1 cells transfected with dominant-negative mutant Src expression vector at 1 uM; type: cell-based
Method in brief: (§3)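 Src phosphorylation, ERα nuclear translocation and BMP-2 protein analysed by Western blot with ECL detection. Three independent experiments.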

Osteoblast [17] = experiment: Effect on bone morphogenetic protein receptor 1B gene expression in rat primary osteoblast cells assessed as expression ratio of treated to untreated control by microarray analysis; type: functional
Osteoblast [18] = experiment: Effect on scavenger receptor B2 gene expression in rat primary osteoblast cells assessed as expression ratio of treated to untreated control by microarray analysis; type: functional; method in brief: as §2
[19] = Reversal of induction in BMP2 expression in mouse MC3T3-E1 cells transfected with dominant-negative mutant Src expression vector at 1 uM by Western blot; type: functional, cell-based; method in brief: as §3
[20] = target: Forkhead box protein O3 (Homo sapiens) (UniProt O43524); experiment: Reversal of induction of FOXO3a activity in human MDA-MB-231 cells transfected with FOXO3a-specific small interfering RNA; type: cell-based
MCF7 = experiment: Antiproliferative activity against human MCF7 cells at 1 uM by flow cytometry; type: functional, cell-based
Method in brief: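 Proliferation was measured by DNA flow cytometry. Incubations were run in triplicate across three separate experiments, and values are means ± S.D.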

Sequence of Forkhead box protein O3 (Homo sapiens) (O43524 whole entry): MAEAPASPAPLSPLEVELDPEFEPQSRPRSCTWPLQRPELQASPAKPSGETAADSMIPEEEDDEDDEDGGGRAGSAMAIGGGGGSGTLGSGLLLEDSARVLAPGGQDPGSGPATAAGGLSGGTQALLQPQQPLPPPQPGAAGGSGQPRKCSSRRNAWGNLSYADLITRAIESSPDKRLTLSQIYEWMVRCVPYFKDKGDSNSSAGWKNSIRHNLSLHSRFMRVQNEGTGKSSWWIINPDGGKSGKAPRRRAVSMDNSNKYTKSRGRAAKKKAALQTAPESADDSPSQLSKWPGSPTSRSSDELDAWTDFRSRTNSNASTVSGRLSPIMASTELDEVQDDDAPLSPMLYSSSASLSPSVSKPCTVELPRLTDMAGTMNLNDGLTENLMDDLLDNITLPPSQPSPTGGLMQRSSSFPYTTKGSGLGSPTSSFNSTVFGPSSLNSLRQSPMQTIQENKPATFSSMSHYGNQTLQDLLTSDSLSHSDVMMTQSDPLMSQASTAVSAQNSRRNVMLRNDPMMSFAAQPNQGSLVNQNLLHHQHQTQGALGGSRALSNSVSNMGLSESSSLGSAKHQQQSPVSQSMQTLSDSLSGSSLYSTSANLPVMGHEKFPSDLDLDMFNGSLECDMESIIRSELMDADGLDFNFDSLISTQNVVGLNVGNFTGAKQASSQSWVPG
Sequence of Proto-oncogene tyrosine-protein kinase Src (Mus musculus) (P05480 2-535 limits assumed): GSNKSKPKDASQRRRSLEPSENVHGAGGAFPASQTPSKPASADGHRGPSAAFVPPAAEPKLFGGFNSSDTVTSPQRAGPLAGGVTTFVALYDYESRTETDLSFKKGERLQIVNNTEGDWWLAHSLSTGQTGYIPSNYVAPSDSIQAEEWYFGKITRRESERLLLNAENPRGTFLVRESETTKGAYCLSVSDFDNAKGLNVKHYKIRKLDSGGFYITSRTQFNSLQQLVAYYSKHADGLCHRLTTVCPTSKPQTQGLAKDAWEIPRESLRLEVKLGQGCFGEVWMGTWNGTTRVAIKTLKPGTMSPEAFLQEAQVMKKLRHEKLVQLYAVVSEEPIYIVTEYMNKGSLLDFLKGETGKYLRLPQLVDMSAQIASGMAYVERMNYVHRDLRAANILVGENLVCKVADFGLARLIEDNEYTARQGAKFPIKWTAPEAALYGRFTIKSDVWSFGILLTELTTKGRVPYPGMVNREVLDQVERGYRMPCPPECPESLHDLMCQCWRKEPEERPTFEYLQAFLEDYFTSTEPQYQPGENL

For `Oc1ccc(/C=C/c2cc(O)cc(O)c2)cc1` [RESVERATROL], the Activity (MC3T3-E1 [1]) was “Active”, the Activity (MDA-MB-231 [2]) was “Active” and the Activity (MC3T3-E1 [3]) was “Active”. For the same compound, the Activity (Osteoblast [4]) was “Active”, the Activity [5] was “Active” and the Ratio (Osteoblast [6]) was 1. The Ratio (Osteoblast [7]) was 2.97, the Ratio (Osteoblast [8]) was 1.5 and the Activity (MDA-MB-231 [9]) was 85%. For the same compound, the Activity (MC3T3-E1 [10]) was “Dose-dependent effect”, the Activity (Rattus norvegicus) was “Dose-dependent effect” and the Activity (MC3T3-E1 [11]) was “Active”. For the same compound, the Ratio (Osteoblast [12]) was 3.77, the Ratio (Osteoblast [13]) was 4.34 and the Activity (Osteoblast [14]) was “Active”. The Ratio (Osteoblast [15]) was 8.63, the Activity [16] was “Active” and the Ratio (Osteoblast [17]) was 2.63. For the same compound, the Ratio (Osteoblast [18]) was 0.65, the Activity [19] was “Active” and the Activity [20] was “Active”. For the same compound, the Activity (MCF7) was “Active”.
